In ChEMBL document CHEMBL1151419, “Antimicrobial effect of halocidin-derived peptide in a mouse model of Listeria infection” (Antimicrob Agents Chemother, 2007):
Values after ≈ are worked out from the molar mass of the structure shown. Active and inactive are the calls of the source. The rule behind the calls is not given here. Bridge positions count the residues as written; N and C are the ends. Peptide text beside a SMILES is read from it. I, II: the chains in the order shown.

Legend:
[1] = Stability in human serum assessed as drug remaining at 1 mg/ml after 8 hrs; format: ADME, cell-free; conditions: read-out: Stability
Outline: (§1)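 At 0, 2, 4 and 8 h, 200-µl aliquots were quenched with 20 µl of 1% TFA, held 10 min at 4°C, and centrifuged. Remaining peptide was quantified by HPLC peak area relative to the unincubated sample. Triplicate runs.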

[2] = Stability in human serum assessed as half life at 1 mg/ml; format: ADME, cell-free
[3] = Stability in human serum assessed as drug remaining at 1 mg/ml after 4 hrs; format: ADME, cell-free; conditions: read-out: Stability; outline: as §1
Listeria monocytogenes [4] = assay: Antimicrobial activity against Listeria monocytogenes ATCC 19111 infected in BALB/c mouse assessed as reduction in number of recovered CFU in liver at 100 ug, iv measured after 3 days; format: functional, organism-based
Outline: (§2)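 Mice were infected i.v. with L. monocytogenes and immediately given 100 µg peptide in 100 µl PBS i.v.; PBS alone served as control. On days 1 and 3, liver and spleen were homogenized in PBS/0.1% BSA, serially diluted, and plated on TSA with 5% sheep blood. Colonies were counted after 18 h at 37°C. Three independent experiments; mean ± SD.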

Staphylococcus aureus [5] = assay: Antimicrobial activity against methicillin-resistant Staphylococcus aureus CCARM 3695 after 18 hrs by broth microdilution assay in presence of 150 mM NaCl; format: functional; conditions: CCARM 3695, 18 h
Outline: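 Same broth microdilution, but the medium was Mueller-Hinton broth supplemented with 150 mM NaCl. Inoculum 2 x 10^5 CFU/ml final. Peptide twofold series in 0.01% acetic acid (stocks 640 to 10 µg/ml). After 18 h at 37°C, MIC read as the lowest concentration with no visible growth.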

Listeria monocytogenes [6] = assay: Antimicrobial activity against Listeria monocytogenes ATCC 19111 infected in BALB/c mouse assessed as survival of mouse at 4 mg/kg, iv administered 2 hrs after bacterial challenge measured after 4 days; format: functional, organism-based; design: dose 4 mg/kg
Outline: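 Mice (n = 10) were infected by tail vein with 2 x 10^5 L. monocytogenes, grown 18 h at 37°C in brain heart infusion broth. A single i.v. dose of 4 mg/kg in 100 µl PBS was given 2 h after infection; PBS-treated infected mice served as vehicle control. Surviving mice were counted daily for 15 days.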

Staphylococcus aureus [7] = assay: Antimicrobial activity against methicillin-resistant Staphylococcus aureus CCARM 3695 treated with sample containing 25 to 200 ug/ml drug incubated with PBS for 10 mins measured after 3 hrs by radial diffusion assay; format: functional, organism-based
Outline: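 Serum-free radial diffusion. Peptide in PBS alone (200 µg/ml control) held 10 min at 37°C; 5 µl placed in 3-mm wells. Underlay: pH 7.4 agarose, phosphate/citrate, 0.3 mg/ml TSB, mid-log MRSA 4 x 10^6 CFU/ml. After 3 h at 37°C, TSB-agarose overlay, incubated overnight. Clear-zone diameter read to 0.1 mm (1 mm = 10 units).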

Listeria monocytogenes [8] = assay: Antimicrobial activity against Listeria monocytogenes ATCC 19111 infected in BALB/c mouse assessed as survival of mouse at 4 mg/kg, iv administered immediately after bacterial challenge measured after 6 days; format: functional; conditions: ATCC 19111, 144 h
Outline: (§3)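 L. monocytogenes grown 18 h at 37°C in brain heart infusion broth and frozen at –80°C; viability checked by plating. Mice infected via tail vein with 2 x 10^5 bacteria each. A single 4 mg/kg i.v. dose in 100 µl PBS was given immediately or 2 h after infection; PBS vehicle controls. Ten mice per group; survivors counted daily for 15 days.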

Staphylococcus aureus [9] = assay: Antimicrobial activity against methicillin-resistant Staphylococcus aureus CCARM 3695 treated with sample containing 25 to 200 ug/ml drug incubated with PBS containing 50% normal human serum for 10 mins measured after 3 hrs by radial diffusion assay; format: functional, organism-based
Outline: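 Normal human serum from three donors, heat-treated 30 min at 56°C. Peptide at 25–200 µg/ml in PBS with 50% serum, held 10 min at 37°C; 5 µl placed in 3-mm wells. Underlay: 1% agarose, 9 mM phosphate, 1 mM citrate, 0.3 mg/ml TSB, pH 7.4, with 4 x 10^6 CFU/ml mid-log MRSA. After 3 h at 37°C, overlaid (1% agarose, 6% TSB), incubated overnight. Clear zones in units (1 mm = 10 units); triplicate means.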

Liver = assay: Drug penetration in BALB/c mouse liver infected with CFSE-labeled Listeria monocytogenes ATCC 19111 at 200 ug, iv by laser scanning confocal microscopy; format: ADME, organism-based; conditions: in vivo
Outline: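 Listeria was labeled with 5 µM CFSE for 20 min at 37°C in darkness and washed. Mice received 4 x 10^8 cells by tail vein, then immediately 200 µg peptide in 100 µl PBS i.v., or PBS only. Livers were taken 10 min later. Frozen 6-µm sections were stained with cross-reacting rabbit anti-18Hc antiserum (1:200) and Cy3 goat anti-rabbit IgG, then imaged by laser scanning confocal microscopy.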

Staphylococcus aureus [10] = assay: Antimicrobial activity against methicillin-resistant Staphylococcus aureus CCARM 3695 after 18 hrs by broth microdilution assay; format: functional; conditions: CCARM 3695, 18 h
Outline: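 Broth microdilution (modified CLSI). Overnight stationary-phase Mueller-Hinton broth cultures diluted to 2 x 10^5 CFU/ml final. Peptide serially twofold diluted in 0.01% acetic acid (stock series 640 down to 10 µg/ml); 11 µl added to 100 µl of bacteria. After 18 h at 37°C, MIC taken as the lowest concentration preventing visible turbidity.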

Listeria monocytogenes [11] = assay: Antimicrobial activity against Listeria monocytogenes ATCC 19111 infected in BALB/c mouse assessed as survival of mouse at 4 mg/kg, iv administered 2 hrs after bacterial challenge measured after 15 days; format: functional; outline: as §3
Mus musculus = assay: Toxicity in BALB/c mouse assessed as lethality at 4 mg/kg, iv repeated 4 times at 1-day interval measured after 2 weeks; format: organism-based; design: dose 4 mg/kg, route intravenous; conditions: in vivo, 336 h
Outline: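 Uninfected mice (n = 10) given 4 mg/kg i.v., repeated four times at 1-day intervals. Deaths monitored for 2 weeks.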

Listeria monocytogenes [12] = assay: Antimicrobial activity against Listeria monocytogenes ATCC 19111 infected in BALB/c mouse assessed as survival of mouse at 4 mg/kg, iv administered immediately after bacterial challenge measured after 15 days; format: functional; conditions: ATCC 19111, 360 h; outline: as §3
Listeria monocytogenes [13] = assay: Antimicrobial activity against Listeria monocytogenes ATCC 19111 infected in BALB/c mouse at 4 mg/kg, iv in presence of increasing concentration of LTA; format: functional, organism-based; design: dose 4 mg/kg
[14] = Toxicity against human erythrocytes in assay tube containing mixture of erythrocytes/Listeria monocytogenes cells at 40 ug/ml after 30 mins; format: cell-based; conditions: erythrocyte, 0.5 h
Outline: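 Washed mid-log L. monocytogenes (final 1 x 10^5 CFU/ml) was mixed with human blood cells (final 5 x 10^8 cells/ml) and peptide (final 40 µg/ml) in PBS at 37°C. A peptide-free control was included. At 10, 20 and 30 min, aliquots were plated on TSA and colonies counted after overnight growth. Blood cells were counted by hemocytometer under light microscopy.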

Listeria monocytogenes [15] = assay: Antimicrobial activity against Listeria monocytogenes ATCC 19111 infected in BALB/c mouse assessed as reduction in number of recovered CFU in spleen at 100 ug, iv measured after 3 days; format: functional, organism-based; outline: as §2
Listeria monocytogenes [16] = assay: Antimicrobial activity against Listeria monocytogenes ATCC 19111 infected in BALB/c mouse at 4 mg/kg, iv in presence of increasing concentration of mannan; format: functional, organism-based; design: dose 4 mg/kg

CC(C)C[C@H](NC(=O)CNC(=O)[C@H](Cc1cnc[nH]1)NC(=O)[C@H](Cc1cnc[nH]1)NC(=O)[C@H](CC(C)C)NC(=O)[C@H](CC(C)C)NC(=O)[C@H](C)N)C(=O)N[C@@H](CC(N)=O)C(=O)N[C@@H](CSSC[C@H](NC(=O)[C@H](CC(N)=O)NC(=O)[C@H](CC(C)C)NC(=O)CNC(=O)[C@H](Cc1cnc[nH]1)NC(=O)[C@H](Cc1cnc[nH]1)NC(=O)[C@H](CC(C)C)NC(=O)[C@H](CC(C)C)NC(=O)[C@H](C)NC(=O)[C@H](CC(N)=O)NC(=O)[C@H](CC(C)C)NC(=O)[C@H](Cc1c[nH]c2ccccc12)NC(=O)[C@@H](N)CCCCN)C(=O)N[C@@H](C)C(=O)N[C@@H](CCCCN)C(=O)NCC(=O)N[C@H](C(=O)N[C@@H](CC(C)C)C(=O)N[C@@H](C)C(=O)O)C(C)C)C(=O)N[C@@H](C)C(=O)N[C@@H](CCCCN)C(=O)NCC(=O)N[C@H](C(=O)N[C@@H](CC(C)C)C(=O)N[C@@H](C)C(=O)O)C(C)C (I: H-KWLNALLHHGLNCAKGVLA-OH / II: H-ALLHHGLNCAKGVLA-OH; disulfide I:13-II:9)
remaining at 8 h, 1 mg/ml [1]: 39% | half-life at 1 mg/ml [2]: 6 h | remaining at 4 h, 1 mg/ml [3]: > 70% | Activity (Listeria monocytogenes [4]): Active | MIC (Staphylococcus aureus [5]): 16 µg/mL | Activity (Listeria monocytogenes [6]): Active | Activity (Staphylococcus aureus [7]): Active | survival at 4 mg/kg (Listeria monocytogenes [8]): 100% | Activity (Staphylococcus aureus [9]): Active | Activity (Liver): Active | MIC (Staphylococcus aureus [10]): 8 µg/mL (≈ 2.24 µM) | survival at 4 mg/kg (Listeria monocytogenes [11]): 50% | Activity (Mus musculus): Non-toxic | survival at 4 mg/kg (Listeria monocytogenes [12]): 90% | Activity (Listeria monocytogenes [13]): inactive | Activity [14]: Non-toxic | Activity (Listeria monocytogenes [15]): Active | Activity (Listeria monocytogenes [16]): Active
